# According to ChEMBL document CHEMBL1127321, “Synthesis and photodynamic activities of silicon 2,3-naphthalocyanine derivatives” (J Med Chem, 1994):
# What was measured:
# [1] = Tested for extracellular drug concentration required to kill 50 percent of V-79 cells after one hour incubation period; details: Chinese hamster, V79 cells; read-out: LD50
# [2] = Tested for extracellular drug concentration required to kill 50 percent of V-79 cells after one hour incubation period and subsequent exposure red light; details: Chinese hamster, V79 cells; read-out: LD50
# Mus musculus [3] = test: Tested for plasma concentration in tumor-bearing mice after 1 day by intravenous administration at 1 umol/kg; assay type: functional
# Method in brief: (§1)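 Male BALB/c AnN mice carrying intradermal EMT-6 tumours on the hind thighs (2×10^5 cells; used 6-8 days later at 4-8 mm diameter) received 1 μmol/kg iv via the tail vein in 10% Cremophor emulsion. Plasma from orbital-sinus blood and excised tissue were extracted with DMF overnight at 37 °C, then centrifuged. Dye was read by fluorescence (ex 766, em 780 nm) against per-tissue calibration curves. Mean with SE, n = 3.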
# Mus musculus [4] = test: Tested for plasma concentration in tumor-bearing mice after 1 hour by intravenous administration at 1 umol/kg; assay type: functional
# Method in brief: as §1
# Mus musculus [5] = test: Tested for plasma concentration in tumor-bearing mice after 12 hour by intravenous administration at 1 umol/kg; assay type: functional
# Method in brief: as §1
# Mus musculus [6] = test: Tested for plasma concentration in tumor-bearing mice after 2 day by intravenous administration at 1 umol/kg; assay type: functional
# Method in brief: as §1
# Mus musculus [7] = test: Tested for plasma concentration in tumor-bearing mice after 3 hour by intravenous administration at 1 umol/kg; assay type: functional
# Method in brief: as §1
# Mus musculus [8] = test: Tested for plasma concentration in tumor-bearing mice after 3 day by intravenous administration at 1 umol/kg; assay type: functional
# Method in brief: as §1
# Mus musculus [9] = test: Tested for plasma concentration in tumor-bearing mice after 6 hour by intravenous administration at 1 umol/kg; assay type: functional
# Method in brief: as §1
# Mus musculus [10] = test: Tested for plasma concentration in tumor-bearing mice after 7 day by intravenous administration at 1 umol/kg; assay type: functional
# Method in brief: as §1
# Mus musculus [11] = test: Mean tissue uptake in skin determined in tumor-bearing mice after 7 days by intravenous administration at 1 umol/kg; assay type: functional
# Method in brief: as §1
# Mus musculus [12] = test: Mean tissue uptake in tumor determined in tumor-bearing mice after 1 day by intravenous administration at 1 umol/kg; assay type: functional
# Method in brief: as §1
# Mus musculus [13] = test: Mean tissue uptake in tumor determined in tumor-bearing mice after 1 hour by intravenous administration at 1 umol/kg; assay type: functional
# Method in brief: as §1
# Mus musculus [14] = test: Mean tissue uptake in tumor determined in tumor-bearing mice after 12 hour by intravenous administration at 1 umol/kg; assay type: functional
# Method in brief: as §1
# Mus musculus [15] = test: Mean tissue uptake in tumor determined in tumor-bearing mice after 2 day by intravenous administration at 1 umol/kg; assay type: functional
# Method in brief: as §1
# Mus musculus [16] = test: Mean tissue uptake in tumor determined in tumor-bearing mice after 3 hour by intravenous administration at 1 umol/kg; assay type: functional
# Method in brief: as §1
# Mus musculus [17] = test: Mean tissue uptake in tumor determined in tumor-bearing mice after 3 day by intravenous administration at 1 umol/kg; assay type: functional
# Method in brief: as §1
# Mus musculus [18] = test: Mean tissue uptake in tumor determined in tumor-bearing mice after 7 day by intravenous administration at 1 umol/kg; assay type: functional
# Method in brief: as §1
# Mus musculus [19] = test: Mean tissue uptake in muscle determined in tumor-bearing mice after 1 hour by intravenous administration at 1 umol/kg; assay type: functional
# Method in brief: as §1
# Mus musculus [20] = test: Mean tissue uptake in muscle determined in tumor-bearing mice after 12 hour by intravenous administration at 1 umol/kg; assay type: functional
# Method in brief: as §1
# Mus musculus [21] = test: Mean tissue uptake in muscle determined in tumor-bearing mice after 1 day by intravenous administration at 1 umol/kg; assay type: functional
# Method in brief: as §1
# Mus musculus [22] = test: Mean tissue uptake in muscle determined in tumor-bearing mice after 2 day by intravenous administration at 1 umol/kg; assay type: functional
# Method in brief: as §1
# Mus musculus [23] = test: Mean tissue uptake in muscle determined in tumor-bearing mice after 3 hour by intravenous administration at 1 umol/kg; assay type: functional
# Method in brief: as §1
# Mus musculus [24] = test: Mean tissue uptake in muscle determined in tumor-bearing mice after 3 days by intravenous administration at 1 umol/kg; assay type: functional
# Method in brief: as §1
# Mus musculus [25] = test: Mean tissue uptake in muscle determined in tumor-bearing mice after 6 hour by intravenous administration at 1 umol/kg; assay type: functional
# Method in brief: as §1
# Mus musculus [26] = test: Mean tissue uptake in muscle determined in tumor-bearing mice after 7 days by intravenous administration at 1 umol/kg; assay type: functional
# Method in brief: as §1
# Mus musculus [27] = test: Mean tissue uptake in skin determined in tumor-bearing mice after 12 hr by intravenous administration at 1 umol/kg; assay type: functional
# Method in brief: as §1
# Mus musculus [28] = test: Mean tissue uptake in skin determined in tumor-bearing mice after 1 day by intravenous administration at 1 umol/kg; assay type: functional
# Method in brief: as §1
# Mus musculus [29] = test: Mean tissue uptake in skin determined in tumor-bearing mice after 1 hr by intravenous administration at 1 umol/kg; assay type: functional
# Method in brief: as §1
# Mus musculus [30] = test: Mean tissue uptake in skin determined in tumor-bearing mice after 2 day by intravenous administration at 1 umol/kg; assay type: functional
# Method in brief: as §1
# Mus musculus [31] = test: Mean tissue uptake in skin determined in tumor-bearing mice after 3 days by intravenous administration at 1 umol/kg; assay type: functional
# Method in brief: as §1
# Mus musculus [32] = test: Mean tissue uptake in skin determined in tumor-bearing mice after 3 hr by intravenous administration at 1 umol/kg; assay type: functional
# Method in brief: as §1
# Mus musculus [33] = test: Mean tissue uptake in skin determined in tumor-bearing mice after 6 hr by intravenous administration at 1 umol/kg; assay type: functional
# Method in brief: as §1
# [34] = Tumor/muscle uptake ratio after 12 hr; assay type: functional, Muscle tissue
# Method in brief: (§2)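 The ratio of tumour uptake (μg/g) to muscle uptake (μg/g), or to plasma concentration (μg/mL), was taken at each time point. Mice were EMT-6-bearing BALB/c (n = 3) given 1 μmol/kg iv in 10% Cremophor emulsion. Dye was measured by fluorescence (ex 766, em 780 nm) in DMF extracts and quantified against tissue-specific calibration curves.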
# [35] = Tumor/muscle uptake ratio after 1 day; assay type: functional, Muscle tissue
# Method in brief: as §2
# [36] = Tumor/muscle uptake ratio after 1 hr; assay type: functional, Muscle tissue
# Method in brief: as §2
# [37] = Tumor/muscle uptake ratio after 2 day; assay type: functional, Muscle tissue
# Method in brief: as §2
# [38] = Tumor/muscle uptake ratio after 3 days; assay type: functional, Muscle tissue
# Method in brief: as §2
# [39] = Tumor/muscle uptake ratio after 3 hr; assay type: functional, Muscle tissue
# Method in brief: as §2
# [40] = Tumor/muscle uptake ratio after 6 hr; assay type: functional, Muscle tissue
# Method in brief: as §2
# [41] = Tumor/muscle uptake ratio after 7 days; assay type: functional, Muscle tissue
# Method in brief: as §2
# [42] = Tumor/plasma uptake ratio after 1 day; assay type: functional
# Method in brief: as §2
# [43] = Tumor/plasma uptake ratio after 1 hr; assay type: functional
# Method in brief: as §2
# [44] = Tumor/plasma uptake ratio after 2 day; assay type: functional
# Method in brief: as §2
# [45] = Tumor/plasma uptake ratio after 3 days; assay type: functional
# Method in brief: as §2
# [46] = Tumor/plasma uptake ratio after 3 hr; assay type: functional
# Method in brief: as §2
# [47] = Tumor/plasma uptake ratio after 6 hr; assay type: functional
# Method in brief: as §2
# Mus musculus [48] = test: Mean tissue uptake in tumor determined in tumor-bearing mice after 6 hour by intravenous administration at 1 umol/kg; assay type: functional
# Method in brief: as §1
# [49] = Tumor/plasma uptake ratio after 12 hr; assay type: functional
# Method in brief: as §2
smiles,measurement,setting,value
CC(C)(C)[Si](C)(C)O[Si]1(O[Si](C)(C)C(C)(C)C)n2c3c4cc5ccccc5cc4c2/N=C2N=C(/N=c4/c5cc6ccccc6cc5/c(n41)=N/C1=NC(=N\3)/c3cc4ccccc4cc31)c1cc3ccccc3cc1\2,CC50 at 1 h,[1],36 µM
same,CC50 at 1 h,[2],12 µM
CCCCCCCCCCCCCCCCCC[Si](C)(C)O[Si]1(O[Si](C)(C)CCCCCCCCCCCCCCCCCC)n2c3c4cc5ccccc5cc4c2/N=C2N=C(/N=c4/c5cc6ccccc6cc5/c(n41)=N/C1=NC(=N\3)/c3cc4ccccc4cc31)c1cc3ccccc3cc1\2,CC50 at 1 h,[1],4.2 µM
same,CC50 at 1 h,[2],1.8 µM
CC(C)C(C)(C)[Si](C)(C)O[Si]1(O[Si](C)(C)C(C)(C)C(C)C)n2c3c4cc5ccccc5cc4c2/N=C2N=C(/N=c4/c5cc6ccccc6cc5/c(n41)=N/C1=NC(=N\3)/c3cc4ccccc4cc31)c1cc3ccccc3cc1\2,Blood clearance,Mus musculus [3],2.06 µg/mL
same,Blood clearance,Mus musculus [4],12.94 µg/mL
same,Blood clearance,Mus musculus [5],5.51 µg/mL
same,Blood clearance,Mus musculus [6],0.21 µg/mL
same,Blood clearance,Mus musculus [7],11.28 µg/mL
same,Blood clearance,Mus musculus [8],0.02 µg/mL
same,Blood clearance,Mus musculus [9],9.12 µg/mL
same,Blood clearance,Mus musculus [10],0 µg/mL
same,Tissue distribution,Mus musculus [11],0.35 µg/g
same,Tissue distribution,Mus musculus [12],0.71 µg/g
same,Tissue distribution,Mus musculus [13],0.43 µg/g
same,Tissue distribution,Mus musculus [14],0.9 µg/g
same,Tissue distribution,Mus musculus [15],0.73 µg/g
same,Tissue distribution,Mus musculus [16],0.46 µg/g
same,Tissue distribution,Mus musculus [17],0.77 µg/g
same,Tissue distribution,Mus musculus [18],0.51 µg/g
same,Tissue distribution,Mus musculus [19],0.12 µg/g
same,Tissue distribution,Mus musculus [20],0.09 µg/g
same,Tissue distribution,Mus musculus [21],0.11 µg/g
same,Tissue distribution,Mus musculus [22],0.08 µg/g
same,Tissue distribution,Mus musculus [23],0.32 µg/g
same,Tissue distribution,Mus musculus [24],0.13 µg/g
same,Tissue distribution,Mus musculus [25],0.98 µg/g
same,Tissue distribution,Mus musculus [26],0.08 µg/g
same,Tissue distribution,Mus musculus [27],0.56 µg/g
same,Tissue distribution,Mus musculus [28],0.46 µg/g
same,Tissue distribution,Mus musculus [29],0.13 µg/g
same,Tissue distribution,Mus musculus [30],0.43 µg/g
same,Tissue distribution,Mus musculus [31],0.44 µg/g
same,Tissue distribution,Mus musculus [32],0.51 µg/g
same,Tissue distribution,Mus musculus [33],0.36 µg/g
same,Ratio,[34],10
same,Ratio,[35],6.4
same,Ratio,[36],3.6
same,Ratio,[37],9.1
same,Ratio,[38],5.9
same,Ratio,[39],1.4
same,Ratio,[40],0.7
same,Ratio,[41],6.4
same,Ratio,[42],0.34
same,Ratio,[43],0.03
same,Ratio,[44],3.5
same,Ratio,[45],38
same,Ratio,[46],0.04
same,Ratio,[47],0.07
same,Tissue distribution,Mus musculus [48],0.65 µg/g
same,Ratio,[49],0.16
same,CC50 at 1 h,[1],6.5 µM
same,CC50 at 1 h,[2],5.5 µM
CCCCCC[Si](CCCCCC)(CCCCCC)O[Si]1(O[Si](CCCCCC)(CCCCCC)CCCCCC)n2c3c4cc5ccccc5cc4c2/N=C2N=C(/N=c4/c5cc6ccccc6cc5/c(n41)=N/C1=NC(=N\3)/c3cc4ccccc4cc31)c1cc3ccccc3cc1\2,CC50 at 1 h,[1],46 µM
same,CC50 at 1 h,[2],29 µM
